Here are results for 40 compounds from PubChem BioAssay.

This is one part of the list. Activity calls are given as the source filed them.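 The calls were made as follows, unless noted: active = mean of duplicate thallium-flux fluorescence ratios in parental host cells more than 5 SD below the buffer control mean (cut at about 0.38 in these data); inactive = the rest.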

Sequence of Potassium voltage-gated channel subfamily KQT member 2 (Rattus norvegicus) (O88943 whole entry, looked up): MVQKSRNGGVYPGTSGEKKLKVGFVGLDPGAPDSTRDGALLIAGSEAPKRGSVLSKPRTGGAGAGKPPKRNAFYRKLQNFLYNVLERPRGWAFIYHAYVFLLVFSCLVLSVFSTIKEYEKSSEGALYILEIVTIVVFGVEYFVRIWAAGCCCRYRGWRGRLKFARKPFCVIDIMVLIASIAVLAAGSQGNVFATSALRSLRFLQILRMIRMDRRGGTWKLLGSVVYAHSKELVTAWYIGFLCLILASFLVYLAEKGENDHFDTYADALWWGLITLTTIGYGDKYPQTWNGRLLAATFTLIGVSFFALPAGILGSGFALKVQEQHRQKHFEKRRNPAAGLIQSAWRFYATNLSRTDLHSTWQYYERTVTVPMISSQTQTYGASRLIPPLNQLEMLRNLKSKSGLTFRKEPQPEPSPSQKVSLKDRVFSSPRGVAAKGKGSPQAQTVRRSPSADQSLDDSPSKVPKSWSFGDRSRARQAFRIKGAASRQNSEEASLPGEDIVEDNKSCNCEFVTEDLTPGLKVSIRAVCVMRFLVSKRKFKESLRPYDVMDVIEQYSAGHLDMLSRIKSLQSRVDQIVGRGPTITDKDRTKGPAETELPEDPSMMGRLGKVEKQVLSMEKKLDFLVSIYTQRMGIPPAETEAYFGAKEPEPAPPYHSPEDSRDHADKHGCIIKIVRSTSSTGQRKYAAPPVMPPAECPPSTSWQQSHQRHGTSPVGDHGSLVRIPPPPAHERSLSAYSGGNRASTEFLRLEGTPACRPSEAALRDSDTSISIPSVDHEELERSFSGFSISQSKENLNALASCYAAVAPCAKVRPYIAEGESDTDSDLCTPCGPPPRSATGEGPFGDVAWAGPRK

System in the first assay: not listed separately
Put plainly: nonspecific activity in CHO-K1 cells without KCNQ1 – parental CHO cells, Tl flux, counter-screen for KCNQ1 inhibitor project (AID 588366).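 Also: ratio is peak minus minimum fluorescence divided by baseline fluorescence; actives read low.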 Particulars: parental CHO-K1, FluxOR thallium flux fluorescence ratio; at 10 µM; active compounds read low; zero means no signal rise above baseline. In outline: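 Assay system – untransfected parental CHO-K1 cells · Technique – kinetic Tl+ flux fluorescence with FluxOR dye · Timing – FluxOR dye loading 90 min, compound exposure 20 min, room temperature · Replication – duplicate measurements per compound · Also added – K+/Tl+ depolarizing stimulus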
Background: The purpose of a counterscreen is to sort out artefacts and off-target activity.
Take `O=C(Nc1ccc(Cl)cc1)Nc1ccc(Oc2cccnc2)nc1`: the fluorescence ratio (Tl flux) is 0.487 (inactive).

`c1ccc2c(c1)C(=NC1CCCCC1)NC2=NC1CCCCC1`: the fluorescence ratio (Tl flux) is 0.526 (inactive).

`Cn1nc(-c2ccc(Cl)cc2)c2cc(C(=O)NCc3ccco3)sc21`: the fluorescence ratio (Tl flux) is 0.454 (inactive).

For `O=C(NC(=S)Nc1ccccc1C(=O)O)c1ccc(-c2ccc(Br)cc2)o1`, the fluorescence ratio (Tl flux) was 0.46 (inactive).

Turning to `O=C(Nc1nnc(S(=O)(=O)N2CCCCCC2)s1)c1cccc(Br)c1`, the fluorescence ratio (Tl flux) is 0.485 (inactive).

For the compound `CC1CCC2(CC1)NC(=O)N(CC(=O)c1cccn1C)C2=O` (stereo not given), the fluorescence ratio (Tl flux) was 0.503 (inactive).

As to `Cc1cc2nc3c(=O)n(Cc4ccccc4)c(=O)[nH]c3nc2cc1N`, the fluorescence ratio (Tl flux) was 0.332 (active).

Take `Cc1ccc(S(=O)(=O)Nc2ccc3ncccc3c2)cc1`: the fluorescence ratio (Tl flux) is 0.499 (inactive).

Take `CCC(=C/c1sc2ccc3ccccc3c2[n+]1C)/C=C1\Sc2ccc3ccccc3c2N1C`: the fluorescence ratio (Tl flux) is 0.508 (inactive).

Consider `CC(C(=O)NCC1CCCCC1)N(C)Cc1cccc(Cl)c1` (stereo not given), for which the fluorescence ratio (Tl flux) is 0.435 (inactive).

Consider `O=C1CCCN1CCCNC(=S)Nc1ccc(F)c(Cl)c1`, for which the fluorescence ratio (Tl flux) is 0.445 (inactive).

On to `FC(F)Oc1ccc(NC(=S)NCc2ccco2)cc1Cl`, for which the fluorescence ratio (Tl flux) is 0.494 (inactive).

As to `COc1ccc(S(=O)(=O)/N=C2\C=C(NS(=O)(=O)c3ccccc3)C(=O)c3ccccc32)cc1`, the fluorescence ratio (Tl flux) was 0.44 (inactive).

`Cc1nnc(SC(C(=O)Nc2cc(Cl)cc(Cl)c2)c2ccccc2)[nH]c1=O` (stereo not given): the fluorescence ratio (Tl flux) is 0.471 (inactive).

Take `Fc1cc(Br)ccc1NC(=S)Nc1cccnc1`: the fluorescence ratio (Tl flux) was 0.539 (inactive).

In the case of `CCNC(=O)c1ccc(OCC(=O)Nc2ccc(F)cc2)c(OC)c1`, the fluorescence ratio (Tl flux) is 0.446 (inactive).

Turning to `Cc1nn(C)cc1N1C(=O)c2cccc3c(N)ccc(c23)C1=O`, the fluorescence ratio (Tl flux) is 0.006 (active).

For the compound `CCOC(=O)c1c(NC(=O)C(C)Sc2c[nH]c3ccccc23)sc2c1CCC2` (stereo not given), the fluorescence ratio (Tl flux) was 0.415 (inactive).

Regarding `Cc1cccc(-n2cc(CN3CCN(C(=O)c4ncn[nH]4)CC3)c(-c3cccc(F)c3)n2)c1`, the fluorescence ratio (Tl flux) was 0.435 (inactive).

For `O=C(NCCc1ccccc1)c1ccc2c(c1)N(Cc1ccccc1)CCS2`, the fluorescence ratio (Tl flux) is 0.426 (inactive).

For the compound `COC(=O)c1cc(NC(=O)c2cc(C(C)(C)C)nn2Cc2cccc(C)c2)ccc1N1CCOCC1`, the fluorescence ratio (Tl flux) was 0.333 (active).

Take `Cc1oc2c(F)c(F)c(F)c(F)c2c1S(=O)(=O)Nc1cccc(C(F)(F)F)c1`: the fluorescence ratio (Tl flux) was 0.531 (inactive).

For the compound `CCc1cc(C(c2ccccc2OC)N2CCOCC2)c(NC(=O)c2ccccc2)s1` (stereo not given), the fluorescence ratio (Tl flux) is 0.335 (active).

With `Cc1cccc(CSc2ccc(-c3cccs3)nn2)c1`, the fluorescence ratio (Tl flux) was 0.42 (inactive).

As for `CCCC(=O)N1CCN(c2nnc(-c3ccc(C)cc3)c3ccccc23)CC1`, the fluorescence ratio (Tl flux) was 0.507 (inactive).

For the compound `COc1ccc(Nc2ncnc3sc(-c4ccccc4)cc23)c(OC)c1`, the fluorescence ratio (Tl flux) is 0.403 (inactive).

Regarding `COC(=O)c1ccc(NC(=O)Nc2ccc(C)cc2)cc1`, the fluorescence ratio (Tl flux) is 0.504 (inactive).

Regarding `CN(c1cccc(NC(=O)Nc2ccc(Cl)cc2)c1)S(C)(=O)=O`, the fluorescence ratio (Tl flux) was 0.545 (inactive).

Consider `CC(C)OC(=O)C(C#N)c1nc2ccccc2nc1N1CCN(Cc2ccccc2)CC1` (stereo not given), for which the fluorescence ratio (Tl flux) is 0.382 (inactive).

As to `Cc1ccc(-c2noc(CC(c3ccccc3)c3ccccc3)n2)cc1`, the fluorescence ratio (Tl flux) was 0.45 (inactive).

Turning to `S=C(Nc1cccc(Cl)c1)Nc1ccc2c(c1)OCCO2`, the fluorescence ratio (Tl flux) is 0.444 (inactive).

For `Cc1ccccc1OCC(=O)Nc1ccc(N2CCN(C(=O)C(C)C)CC2)c(Cl)c1`, the fluorescence ratio (Tl flux) is 0.503 (inactive).

For `O=C1CCc2cc(S(=O)(=O)N3CCC(C(=O)NCc4ccccc4Cl)CC3)ccc2N1`, the fluorescence ratio (Tl flux) is 0.447 (inactive).

For the compound `O=C(NCC(F)(F)F)Nc1nnc(C(F)(F)F)s1`, the fluorescence ratio (Tl flux) was 0.557 (inactive).

With `Cc1ccc(N2CCN(S(=O)(=O)c3ccc(F)cc3)CC2)c(C)c1`, the fluorescence ratio (Tl flux) was 0.406 (inactive).

On to `Cc1ccccc1C(=O)OC1OC(=O)C(Cl)=C1Nc1ccccc1` (stereo not given), for which the fluorescence ratio (Tl flux) was 0.434 (inactive).

Regarding `CS(=O)(=O)N(CC(=O)Nc1ccc(Cl)c(Cl)c1)C1CCCCC1`, the fluorescence ratio (Tl flux) was 0.476 (inactive).

For `CCOc1ccc(CN2CCN(Cc3c[nH]c4ccccc34)CC2)cc1`, the fluorescence ratio (Tl flux) was 0.441 (inactive).

Consider `COc1ccc(-c2cc(C(F)(F)F)nc(S(C)(=O)=O)n2)cc1OC`, for which the fluorescence ratio (Tl flux) is 0.445 (inactive).

On to `Oc1ccc2ccc3cccc[n+]3c2c1`, for which the fluorescence ratio (Tl flux) is 0.012 (active).

Another assay addresses Potassium voltage-gated channel subfamily KQT member 2 (Rattus norvegicus) (UniProt O88943). Put plainly: block of rat KCNQ2 potassium channel – cell-based, selectivity assay for KCNQ1 inhibitor project (AID 651746;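 active = mean percent inhibition of the KCNQ2 thallium signal more than 5 SD above the buffer-only control wells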;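 also: KCNQ2 expressed in CHO cells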;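 as to inhibition: 0% = buffer control wells and 100% = XE-991 inhibitor control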). The conditions noted are these: KCNQ2 cells, FluxOR thallium flux fluorescence, at 10 µM; active compounds read high.
Take `c1ccc2c(c1)C(=NC1CCCCC1)NC2=NC1CCCCC1`: the compound was classed as inactive.

For `Cn1nc(-c2ccc(Cl)cc2)c2cc(C(=O)NCc3ccco3)sc21`, the inhibition was 103% (active).

For the compound `O=C(NC(=S)Nc1ccccc1C(=O)O)c1ccc(-c2ccc(Br)cc2)o1`, the call was inactive.

As to `O=C(Nc1nnc(S(=O)(=O)N2CCCCCC2)s1)c1cccc(Br)c1`, the call was inactive.

Take `CC1CCC2(CC1)NC(=O)N(CC(=O)c1cccn1C)C2=O` (stereo not given): the result was inactive.

Regarding `Cc1cc2nc3c(=O)n(Cc4ccccc4)c(=O)[nH]c3nc2cc1N`, the result was inactive.

Turning to `Cc1ccc(S(=O)(=O)Nc2ccc3ncccc3c2)cc1`, the call was inactive.

`CCC(=C/c1sc2ccc3ccccc3c2[n+]1C)/C=C1\Sc2ccc3ccccc3c2N1C`: the inhibition is 59% (active).

With `CC(C(=O)NCC1CCCCC1)N(C)Cc1cccc(Cl)c1` (stereo not given), the inhibition is 76% (active).

On to `O=C1CCCN1CCCNC(=S)Nc1ccc(F)c(Cl)c1`, for which the inhibition is 72.7% (active).

In the case of `FC(F)Oc1ccc(NC(=S)NCc2ccco2)cc1Cl`, the outcome was inactive.

Turning to `COc1ccc(S(=O)(=O)/N=C2\C=C(NS(=O)(=O)c3ccccc3)C(=O)c3ccccc32)cc1`, the compound was classed as inactive.

As to `Fc1cc(Br)ccc1NC(=S)Nc1cccnc1`, the compound was called inactive.

For the compound `CCNC(=O)c1ccc(OCC(=O)Nc2ccc(F)cc2)c(OC)c1`, the compound was classed as inactive.

As to `Cc1nn(C)cc1N1C(=O)c2cccc3c(N)ccc(c23)C1=O`, the outcome was inactive.

For `CCOC(=O)c1c(NC(=O)C(C)Sc2c[nH]c3ccccc23)sc2c1CCC2` (stereo not given), the inhibition was 105% (active).

For `Cc1cccc(-n2cc(CN3CCN(C(=O)c4ncn[nH]4)CC3)c(-c3cccc(F)c3)n2)c1`, the compound was called inactive.

For the compound `O=C(NCCc1ccccc1)c1ccc2c(c1)N(Cc1ccccc1)CCS2`, the inhibition is 101% (active).

With `COC(=O)c1cc(NC(=O)c2cc(C(C)(C)C)nn2Cc2cccc(C)c2)ccc1N1CCOCC1`, the inhibition is 80.3% (active).

For the compound `Cc1oc2c(F)c(F)c(F)c(F)c2c1S(=O)(=O)Nc1cccc(C(F)(F)F)c1`, the outcome was inactive.

With `Cc1cccc(CSc2ccc(-c3cccs3)nn2)c1`, the inhibition was 114% (active).

For the compound `CCCC(=O)N1CCN(c2nnc(-c3ccc(C)cc3)c3ccccc23)CC1`, the inhibition is 75% (active).

On to `COc1ccc(Nc2ncnc3sc(-c4ccccc4)cc23)c(OC)c1`, for which the inhibition was 112% (active).

On to `COC(=O)c1ccc(NC(=O)Nc2ccc(C)cc2)cc1`, for which the result was inactive.

Regarding `CN(c1cccc(NC(=O)Nc2ccc(Cl)cc2)c1)S(C)(=O)=O`, the compound was called inactive.

Regarding `CC(C)OC(=O)C(C#N)c1nc2ccccc2nc1N1CCN(Cc2ccccc2)CC1` (stereo not given), the inhibition is 100% (active).

`Cc1ccc(-c2noc(CC(c3ccccc3)c3ccccc3)n2)cc1`: the inhibition is 77% (active).

In the case of `S=C(Nc1cccc(Cl)c1)Nc1ccc2c(c1)OCCO2`, the outcome was inactive.

As to `O=C1CCc2cc(S(=O)(=O)N3CCC(C(=O)NCc4ccccc4Cl)CC3)ccc2N1`, the compound was classed as inactive.

Take `O=C(NCC(F)(F)F)Nc1nnc(C(F)(F)F)s1`: the result was inactive.

Consider `Cc1ccc(N2CCN(S(=O)(=O)c3ccc(F)cc3)CC2)c(C)c1`, for which the inhibition is 94% (active).

With `CS(=O)(=O)N(CC(=O)Nc1ccc(Cl)c(Cl)c1)C1CCCCC1`, the inhibition is 63.3% (active).

`CCOc1ccc(CN2CCN(Cc3c[nH]c4ccccc34)CC2)cc1`: the outcome was inactive.

As to `COc1ccc(-c2cc(C(F)(F)F)nc(S(C)(=O)=O)n2)cc1OC`, the call was inactive.

Turning to `Oc1ccc2ccc3cccc[n+]3c2c1`, the compound was called inactive.

By inhibition is commonly meant the change of the read-out against control, counted positive when it falls.
